PMC7034990 (Science Advances, 2020)

Assays:
[1] = system: F508del-CFTR CFBE41o− cells; test: HS-YFP assay in CFBE41o− cells expressing F508del-CFTR; type: cell-based
[2] = system: F508del/F508del bronchial epithelial cells; test: Short-circuit current recordings on primary CF bronchial epithelial cells; type: cell-based, human
Method in brief: (§1)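 Primary bronchial epithelial cells came from lung-transplant bronchi and were differentiated on porous inserts, then kept 2–3 weeks under air-liquid culture. Correctors or DMSO were given in basolateral medium. Epithelia were mounted in a vertical diffusion chamber, bicarbonate saline (126 mM NaCl, 24 mM NaHCO3, 10 mM glucose) both sides, gassed 5% CO2:95% air, 37°C. Voltage was clamped and short-circuit current recorded. ENaC was blocked with amiloride (10 μM).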

F508del-CFTR FRT cells = test: Transepithelial electrical conductance; type: cell-based; conditions: 24 hours, compared to VX-809 (1 μM)
Method in brief: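 F508del-CFTR FRT cells on porous membranes were treated 24 h at 37°C, 5% CO2. Same saline both sides: 130 mM NaCl, 10 mM Na-Hepes pH 7.3, 10 mM glucose. TEER was read at baseline, after forskolin 20 μM + genistein 50 μM, then after PPQ102 30 μM, waiting 10 min per step. TEER values were converted to TEEC.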

[3] = system: F508del-CFTR CFBE41o− cells; test: Western blot of F508del-CFTR maturation in CFBE41o− cells; type: cell-based; conditions: 24 hours
Method in brief: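 Confluent CFBE41o− cells expressing F508del-CFTR were treated with test compounds or DMSO. They were lysed in RIPA with protease inhibitors and cleared at 15,300g, 4°C, 10 min. Lysates were run on SDS-PAGE and immunoblotted with mouse monoclonal anti-CFTR. Immature core-glycosylated band B runs near 150 kDa. Bands were quantified as regions of interest and normalised to GAPDH.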

[4] = system: bronchial epithelial cells (F508del/F508del, F508del/other mutation, non-CF); test: TEEC/PD technique; type: cell-based, human; conditions: for F508del-CFTR function, ∆Ieq: 10 nM
Method in brief: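 CF and non-CF primary bronchial epithelia at air-liquid interface on 0.33-cm2 inserts were treated 24 h at 37°C, 5% CO2. Measurements used Coon's F12 with NaHCO3 replaced by 20 mM Na-Hepes (pH 7.3), after 1 h equilibration. TEER and PD were read at baseline, after apical amiloride 10 μM, forskolin 10 μM + genistein 50 μM bilateral, then apical PPQ102 30 μM, 10 min each. Ieq came from Ohm's law; ∆Ieq = change on PPQ102.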

[5] = molecular target: T1, F508del-CFTR in CFBE41o− cells (Homo sapiens, UniProt P13569, DEL508-508); test: F508del-CFTR half-life after cycloheximide block of protein synthesis; type: cell-based; conditions: 24 hours of treatment then cycloheximide, ARN23765 1 nM, VX-809 1 μM
[6] = molecular target: T1, F508del-CFTR in CFBE41o− cells; test: Thermoaggregation assay of mutant CFTR in cell lysates; type: cell-based; conditions: lysates heat-denatured at 28° to 70°C; ARN23765 1 nM, VX-809 1 μM
Method in brief: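 F508del-CFTR CFBE41o− cells were treated 24 h; wild-type CFTR CFBE41o− cells were run in parallel. Confluent cells received cycloheximide (150 μg/ml) for 2 h, were lysed in RIPA on ice and cleared at 15,000g, 10 min, 4°C. Lysate (50 μg) was heated 15 min at 28–70°C. Aggregates were removed at 15,000g, 15 min, 4°C; soluble CFTR was immunoblotted and normalised to HSP90AB1.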

[7] = system: F508del/F508del cultured bronchial epithelia; test: Apical fluid pH measurement on CF bronchial epithelia; type: cell-based, human; conditions: 24 hours
Method in brief: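 CF bronchial epithelia at air-liquid interface were treated 24 h with correctors or DMSO vehicle. The apical side then received 75 μl low-buffer modified PBS (pH 7.35) containing 100 μM CPT-cAMP and 1 μM VX-770, for 3 h at 37°C, 5% CO2. The recovered fluid was mixed with SNARF-1 (final 0.1 mg/ml), excited at 544 nm, and the 590/640 nm emission ratio converted to pH by calibration curve.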

[8] = system: Ca2+-activated Cl− secretion in bronchial epithelia; test: Ca2+-activated Cl− secretion elicited by UTP; type: cell-based, human; conditions: UTP 100 μM; ARN23765 10 nM, VX-809 1 μM, 24 hr
Method in brief: as §1

P574H-CFTR = P574H-CFTR (Homo sapiens, UniProt P13569, P574H); test: Rescue of P574H-CFTR in FRT cells; type: cell-based; conditions: 37 °C or 32 °C
Method in brief: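 FRT cells stably co-expressing P574H-CFTR and HS-YFP (H148Q/I152L), plated at 50,000/well. After a PBS wash, cells were stimulated 25 min with forskolin 20 μM plus VX-770 1 μM. Iodide solution was then injected (final I− 100 mM) and YFP fluorescence read at 500/535 nm ex/em. Values were normalized to initial background-subtracted fluorescence. I− influx rate came from an exponential fit of the final 11 s.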

CFBE41o− cells = test: Cell viability panel; type: cell-based; conditions: 24 hr, positive controls celastrol or cytochalasin D
Method in brief: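 CFBE41o− cells. Proliferation: 5000 cells/well; after 24 h, test compound at several concentrations or DMSO; tracked 24 h by high-content imaging. MTT: 50,000 cells/well; treated 24 h after plating; next day MTT 0.5 mg/ml final, 3 h at 37°C; absorbance at 560 nm. Cell death: 50,000 cells/well, treated 24 h, then Hoechst 33342 plus propidium iodide stain and high-content imaging.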

[9] = system: receptors, monoamine transporters, ABC proteins, and hERG channel; test: Off-target panel; conditions: 10 μM
[10] = molecular target: ABC-B1 (MDR1, P-glycoprotein) (Homo sapiens, UniProt P08183); test: ABC transporter inhibition, ABC-B1; type: in vitro ADME
[11] = molecular target: ABC-C2 (multidrug resistance-associated protein 2) (Homo sapiens, UniProt Q92887); test: ABC transporter inhibition, ABC-C2; type: in vitro ADME; conditions: read-out: inhibition of ABC-C2
ABC-C2 (multidrug resistance-associated protein 2), sequence (Q92887 whole entry, species assumed): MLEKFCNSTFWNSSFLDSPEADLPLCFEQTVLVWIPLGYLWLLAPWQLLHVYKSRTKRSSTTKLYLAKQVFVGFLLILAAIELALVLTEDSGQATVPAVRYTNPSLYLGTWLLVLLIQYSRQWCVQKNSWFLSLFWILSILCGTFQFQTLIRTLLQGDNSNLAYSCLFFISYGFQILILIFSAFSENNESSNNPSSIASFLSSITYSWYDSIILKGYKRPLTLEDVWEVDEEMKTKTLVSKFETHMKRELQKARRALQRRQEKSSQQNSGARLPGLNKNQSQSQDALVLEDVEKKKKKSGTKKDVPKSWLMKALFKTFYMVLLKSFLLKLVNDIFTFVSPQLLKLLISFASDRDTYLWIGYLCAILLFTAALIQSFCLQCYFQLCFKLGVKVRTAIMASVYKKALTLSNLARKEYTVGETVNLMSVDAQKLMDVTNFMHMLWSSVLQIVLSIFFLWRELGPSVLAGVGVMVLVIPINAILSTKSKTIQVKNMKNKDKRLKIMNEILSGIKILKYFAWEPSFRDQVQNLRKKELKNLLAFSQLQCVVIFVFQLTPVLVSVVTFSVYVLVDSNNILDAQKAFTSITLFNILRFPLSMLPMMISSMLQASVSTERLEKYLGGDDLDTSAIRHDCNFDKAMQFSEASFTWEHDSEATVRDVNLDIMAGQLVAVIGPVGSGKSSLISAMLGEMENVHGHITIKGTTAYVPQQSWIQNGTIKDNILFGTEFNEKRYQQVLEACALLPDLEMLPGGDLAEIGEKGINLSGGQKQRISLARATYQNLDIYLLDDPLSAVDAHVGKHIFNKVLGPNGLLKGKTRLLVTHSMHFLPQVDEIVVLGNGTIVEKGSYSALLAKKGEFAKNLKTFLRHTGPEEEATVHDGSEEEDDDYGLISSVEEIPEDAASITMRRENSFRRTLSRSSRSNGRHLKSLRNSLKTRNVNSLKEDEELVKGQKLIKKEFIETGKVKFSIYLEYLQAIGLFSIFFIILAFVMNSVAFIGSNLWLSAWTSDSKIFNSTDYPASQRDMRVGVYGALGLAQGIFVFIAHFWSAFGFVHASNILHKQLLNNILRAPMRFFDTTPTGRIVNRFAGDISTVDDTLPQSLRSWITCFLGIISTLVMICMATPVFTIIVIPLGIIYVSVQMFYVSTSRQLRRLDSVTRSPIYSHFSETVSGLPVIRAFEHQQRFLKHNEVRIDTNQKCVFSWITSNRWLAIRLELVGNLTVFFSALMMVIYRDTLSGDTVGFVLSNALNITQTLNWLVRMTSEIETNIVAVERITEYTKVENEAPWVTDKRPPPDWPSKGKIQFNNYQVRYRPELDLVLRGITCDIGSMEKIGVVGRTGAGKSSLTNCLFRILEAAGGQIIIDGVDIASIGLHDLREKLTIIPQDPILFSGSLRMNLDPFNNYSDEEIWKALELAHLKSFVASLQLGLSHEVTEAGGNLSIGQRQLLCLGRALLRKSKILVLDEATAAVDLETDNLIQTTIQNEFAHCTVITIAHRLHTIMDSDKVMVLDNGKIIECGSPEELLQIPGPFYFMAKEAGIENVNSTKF

ABC-B1 (MDR1, P-glycoprotein), sequence (P08183 whole entry, species assumed): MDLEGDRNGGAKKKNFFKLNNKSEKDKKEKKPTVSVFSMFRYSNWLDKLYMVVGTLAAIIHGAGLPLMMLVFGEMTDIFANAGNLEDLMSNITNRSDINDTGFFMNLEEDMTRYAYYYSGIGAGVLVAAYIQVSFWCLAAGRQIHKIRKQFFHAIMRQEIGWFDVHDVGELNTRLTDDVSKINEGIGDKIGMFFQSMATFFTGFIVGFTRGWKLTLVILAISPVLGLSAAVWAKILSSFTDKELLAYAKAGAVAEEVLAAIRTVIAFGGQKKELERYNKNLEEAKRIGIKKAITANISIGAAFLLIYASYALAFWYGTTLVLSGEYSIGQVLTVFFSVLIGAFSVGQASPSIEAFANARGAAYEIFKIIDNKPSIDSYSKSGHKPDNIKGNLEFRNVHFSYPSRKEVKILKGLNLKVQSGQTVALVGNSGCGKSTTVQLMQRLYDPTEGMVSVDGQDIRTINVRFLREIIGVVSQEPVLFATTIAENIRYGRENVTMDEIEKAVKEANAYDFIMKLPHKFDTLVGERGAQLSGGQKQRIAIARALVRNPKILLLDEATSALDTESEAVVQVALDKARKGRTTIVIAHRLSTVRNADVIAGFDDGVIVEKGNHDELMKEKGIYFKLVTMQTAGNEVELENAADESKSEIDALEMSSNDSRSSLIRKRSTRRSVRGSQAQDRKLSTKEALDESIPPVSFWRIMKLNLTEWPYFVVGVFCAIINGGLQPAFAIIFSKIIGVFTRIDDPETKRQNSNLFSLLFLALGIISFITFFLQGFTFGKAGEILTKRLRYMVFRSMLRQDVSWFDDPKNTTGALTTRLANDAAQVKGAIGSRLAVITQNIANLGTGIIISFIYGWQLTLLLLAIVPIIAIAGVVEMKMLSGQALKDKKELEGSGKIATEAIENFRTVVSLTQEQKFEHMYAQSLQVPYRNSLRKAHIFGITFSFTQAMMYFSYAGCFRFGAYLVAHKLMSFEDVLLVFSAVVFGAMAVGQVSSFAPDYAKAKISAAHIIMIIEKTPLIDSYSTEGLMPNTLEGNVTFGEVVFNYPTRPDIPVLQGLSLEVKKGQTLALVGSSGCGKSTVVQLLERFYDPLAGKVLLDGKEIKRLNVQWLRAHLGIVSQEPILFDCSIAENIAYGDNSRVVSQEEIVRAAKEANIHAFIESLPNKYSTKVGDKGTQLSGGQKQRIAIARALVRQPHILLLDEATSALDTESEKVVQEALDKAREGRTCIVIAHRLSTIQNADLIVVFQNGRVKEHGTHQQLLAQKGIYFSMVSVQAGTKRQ

CN(C(=O)c1cccc(-n2nc(C(F)(F)F)c3c2[C@@H](Oc2ccc(C(=O)O)cc2)CCC3)c1)c1ccc2c(c1)OC(F)(F)O2 [ARN23765]
F508del-CFTR activity (QR) of the ARN23765/VX-809 combination ([1]; CFBE41o− cells, VX-809 1 μM, ARN23765 10 nM, or both): no additive effect | EC50 ([1]; Homo sapiens, CFBE41o-, 24 h): 0.4 nM | effective concentrations lower compared to VX-809 and VX-661 [2]: more than 5000 times | time after removal of the compound at which correction can be observed [2]: up to 36 hours | improvement in potency (EC50) with respect to VX-809 / presently available corrector drugs ([2]; F508del/F508del bronchial epithelial cells): more than 5000 fold | EC50 ([2]; Homo sapiens, Epithelial cell): 0.038 nM | extent of rescue after 72 hours of treatment ([2]; VX-809 1 μM or ARN23765 1 nM for 72 hours): comparable to that of epithelia treated with these correctors for only 24 hours | F508del-CFTR rescue after 120 hours of treatment ([2]; VX-809 1 μM or ARN23765 1 nM for 120 hours, compared to 72 hours): still maintained | rescue of F508del-CFTR function ([2]; short-circuit current, CF primary bronchial epithelial cells, 24 hours): decreased at 1 μM | correction of F508del-CFTR, ∆TEEC (F508del-CFTR FRT cells): high potency and efficacy | F508del-CFTR maturation, band C [3]: at low concentrations was also observed | F508del-CFTR function, ∆Ieq ([4]; cells from four patients with F508del/F508del, 24 hours): markedly increased F508del-CFTR function, with results comparable to those of VX-809 (1 μM) | F508del-CFTR function, ∆Ieq ([4]; epithelia from two patients with a single copy of F508del and a premature stop codon (R553X and G542X)): notably effective | wild-type CFTR function, ∆Ieq ([4]; non-CF epithelia, ARN23765 10 nM, VX-809 1 μM): elicited a significant increase of wild-type CFTR function | increase of half-life of mature CFTR (band C) [5]: threefold | resistance to thermoaggregation of mature CFTR [6]: significantly increased the resistance to thermoaggregation of mature CFTR | pH of the apical fluid, combination of ARN23765 and 4172 ([7]; ARN23765 10 nM plus 4172 10 μM): further increased pH to a level significantly higher than that measured with each corrector alone | pH of the apical fluid, single corrector ([7]; ARN23765 10 nM, 4172 10 μM, versus control-treated cells): significant increase in pH | Ca2+-activated Cl− secretion [8]: unaffected | P574H-CFTR function (P574H-CFTR): improves the function of P574H-CFTR, particularly in combination with low temperature | effect on cell viability (CFBE41o− cells): did not impair cell proliferation nor caused cell toxicity | effects on a panel of relevant biological targets [9]: no alerting effects | inhibition at 10 µM [10]: 13% | inhibition at 10 µM [11]: 27%
